Assay results from ChEMBL document CHEMBL3108700, “Designing anti-inflammatory drugs from parasitic worms: a synthetic small molecule analogue of the Acanthocheilonema viteae product ES-62 prevents development of collagen-induced arthritis” (J Med Chem, 2013).
Calls of active or inactive are those of the source. Unless noted, no cut-off for these calls is given here.

Key:
[1] = target: T1, Toll-like receptor 4 (Mus musculus) (UniProt Q9QUK6); assay: Inhibition of TLR4 in ovalbumin pulsed BALB/c mouse BMDC co-cultured with DO-11.10 CD4+ T cells assessed as reduction of LPS-induced IL-17 production at 5 ug/mL after 3 days by ELISA; assay type: cell-based; conditions: T-cell
T1 sequence (whole entry): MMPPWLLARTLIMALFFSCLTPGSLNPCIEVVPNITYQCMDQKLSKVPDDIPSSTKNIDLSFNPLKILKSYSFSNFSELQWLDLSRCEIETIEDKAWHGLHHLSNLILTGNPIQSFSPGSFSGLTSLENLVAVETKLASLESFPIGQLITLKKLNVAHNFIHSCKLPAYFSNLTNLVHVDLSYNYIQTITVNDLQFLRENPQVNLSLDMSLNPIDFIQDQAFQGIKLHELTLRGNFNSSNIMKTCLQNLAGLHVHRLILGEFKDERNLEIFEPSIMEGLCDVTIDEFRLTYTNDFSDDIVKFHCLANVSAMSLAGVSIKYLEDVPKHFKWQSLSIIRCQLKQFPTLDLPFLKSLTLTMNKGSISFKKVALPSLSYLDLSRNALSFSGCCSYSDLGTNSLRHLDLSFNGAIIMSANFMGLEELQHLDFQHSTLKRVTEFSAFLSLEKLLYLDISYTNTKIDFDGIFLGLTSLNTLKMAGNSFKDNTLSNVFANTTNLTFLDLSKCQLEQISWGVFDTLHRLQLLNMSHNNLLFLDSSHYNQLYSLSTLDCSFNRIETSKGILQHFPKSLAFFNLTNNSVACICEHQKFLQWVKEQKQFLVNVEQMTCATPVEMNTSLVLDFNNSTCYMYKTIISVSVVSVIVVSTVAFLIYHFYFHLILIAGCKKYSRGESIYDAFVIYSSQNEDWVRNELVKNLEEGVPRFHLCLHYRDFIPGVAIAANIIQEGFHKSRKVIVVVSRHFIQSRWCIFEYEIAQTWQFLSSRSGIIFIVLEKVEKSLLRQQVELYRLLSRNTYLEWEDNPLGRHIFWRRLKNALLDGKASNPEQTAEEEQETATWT
Method in brief: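 BALB/c bone marrow DCs ± compound (5 μg/mL) were treated ± S. minnesota LPS and pulsed with OVA peptide (0–300 nM). They were cocultured 3 days with naive CD4+CD62L+ DO.11.10 T cells, and IL-17A was measured by ELISA. Values are mean ± SD of duplicates from two experiments.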

Mus musculus [2] = assay: Antiinflammatory activity in DBA/1 mouse collagen-induced arthritis model assessed as reduction of high disease scores at 50 ug/kg, sc administered 2 days prior to collagen challenge continued till day 21 post collagen challenge; assay type: functional, organism-based
Method in brief: (§1)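 Collagen-induced arthritis mice were dosed subcutaneously (1 μg/dose) or given PBS on days −2, 0 and 21. Arthritis was scored clinically and hind paw width measured. Incidence was the % of mice with severity score ≥2 (cumulative) or ≥4 (high score). Results are mean ± SEM. Scores n = 13 per group, pooled from two experiments; paw width n = 7, from a single experiment.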

Mus musculus [3] = assay: Antiinflammatory activity in DBA/1 mouse collagen-induced arthritis model assessed as reduction of hind paw width at 50 ug/kg, sc administered 2 days prior to collagen challenge continued till day 21 post collagen challenge; assay type: functional, organism-based; method in brief: as §1
[4] = target: T1, Toll-like receptor 4 (Mus musculus); assay: Inhibition of TLR4-mediated NFkappaB p65 activation in LPS-stimulated BALB/c mouse BMDM at 5 ug/ml preincubated for 18 hrs followed by LPS challenge measured after 1 hr by TransAM ELISA
Method in brief: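 Bone marrow macrophages (4 × 10^6/well) had their medium changed after 24 h, were pretreated with compounds at 5 μg/mL for 18 h, then stimulated for 1 h with 100 ng/mL LPS, 10 ng/mL BLP or 1 μM CpG. Activated NFκB p65 in nuclear extracts was measured by TransAM ELISA in duplicate.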

Mus musculus [5] = assay: (§2) Antiinflammatory activity in DBA/1 mouse collagen-induced arthritis model assessed as reduction in number of PMA/ionomycin-stimulated CD8+ T cells expressing IFNgamma at 50 ug/kg, sc administered 2 days prior to collagen challenge continued till day 21 post collagen challenge by flow cytometric analysis relative to control; assay type: functional, organism-based; conditions: T-cell
Method in brief: (§3)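 CIA mice given test agent (1 μg/dose) or PBS subcutaneously on days −2, 0 and 21. Draining lymph node cells (10^6/mL) in complete RPMI were stimulated ± 50 ng/mL PMA plus 500 ng/mL ionomycin, with 10 μg/mL brefeldin A for 5 h at 37 °C. Cells were surface-stained for CD4, CD8 and γδ, fixed and permeabilized, then stained for intracellular IFNγ and IL-17A. Gating used isotype controls. Cell numbers per individual mouse; naive n = 7, treated groups n = 13.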

Mus musculus [6] = assay: as §2, with “CD4+” for “CD8+”; assay type: functional, organism-based; conditions: T-cell; method in brief: as §3
Mus musculus [7] = assay: Antiinflammatory activity in DBA/1 mouse collagen-induced arthritis model assessed as reduction in serum level of IL-17 at 50 ug/kg, sc administered 2 days prior to collagen challenge continued till day 21 post collagen challenge by ELISA; assay type: functional, organism-based
Method in brief: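 Serum IL-17 was measured by ELISA in CIA mice dosed subcutaneously (1 μg/dose or PBS) on days −2, 0 and 21. Values are the mean of triplicate analyses per individual mouse (PBS n = 12, treated n = 13).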

[8] = target: T1, Toll-like receptor 4 (Mus musculus); assay: Inhibition of TLR4 in BALB/c mouse BMDM assessed as downregulation of LPS-stimulated IL-12p40 level at 5 ug/ml preincubated for 18 hrs followed by LPS challenge measured after 24 hrs by ELISA relative to control
Method in brief: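 BALB/c male bone marrow macrophages were differentiated 7 days with L929 supernatant (≥99% CD11b+/F4/80+). Cells were plated at 2 × 10^5/well in triplicate, rested overnight, and given compounds at 5 μg/mL for 18 h. They were then stimulated with 100 ng/mL S. minnesota LPS, 10 ng/mL Pam3CSK4 (BLP) or 0.01 μM CpG for 24 h. Supernatant IL-12p40 and IL-6 were measured by ELISA (sensitivity 16 pg/mL).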

[9] = Cytotoxicity against CpG-stimulated BALB/c mouse BMDM assessed as loss of cell viability at 5 ug/mL preincubated for 18 hrs followed by CpG challenge measured after 24 hrs by 7-AAD staining-based flow cytometric analysis
Method in brief: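 BALB/c bone marrow macrophages (2 × 10^5/well) were rested 24 h in complete RPMI, then given 5 μg/mL compound for 18 h. Cells were stained with 7-AAD for 10 min on ice and the dead fraction read by flow cytometry. One experiment is representative of two.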

inhibition [1]: Active
inhibition [4]: Active
inhibition [8]: Active
SMILES: CN(C)CCS(=O)(=O)Cc1ccc(Br)cc1
Activity (Mus musculus [2]): Active
Activity (Mus musculus [3]): Active
Activity (Mus musculus [5]): Active
Activity (Mus musculus [6]): Active
Activity (Mus musculus [7]): inactive
Activity [9]: Non-toxic
